Data on 3 molecules can be found in ChEMBL document CHEMBL1152541, “Staurosporine tethered peptide ligands that target cAMP-dependent protein kinase (PKA): optimization and selectivity profiling” (Bioorg Med Chem, 2009).

Each structure is given as a SMILES string. *1 amine or outer side, *2 acyl side, *3 side chain or, on linkers, in order; H or OH if unused. Where a SMILES comes first, the peptide text is derived from it. Bridges are numbered along the chain shown (N, C = ends). [ ]: non-standard residue; d: D form. The star is where a group is joined. Staurosporine = CO[C@@H]1[C@H](N(C)*)C[C@H]2O[C@]1(C)n1c3ccccc3c3c4c(c5c6ccccc6n2c5c31)C(=O)NC4; Suc = O=C(CCC(=O)[*:2])[*:1]; Dap = NC[C@H](N)C(=O)O; βAla = NCCC(=O)O

Experiment [1] deals with Receptor tyrosine-protein kinase erbB-4 (Homo sapiens) (UniProt Q15303). In words: Binding affinity to human ERBB4 at 500 nM by cell-based competition binding assay relative to control in presence of DTT. In outline:
(§1)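 Commercial (Ambit) competitive kinase-binding panel of 90 kinases measured the binding profile. Run under reducing conditions of 7.5 mM DTT. Binding is expressed relative to control.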

Experiment [2] has as its target T1, Tyrosine-protein kinase JAK3 (Homo sapiens) (UniProt P52333).
T1 sequence (whole entry): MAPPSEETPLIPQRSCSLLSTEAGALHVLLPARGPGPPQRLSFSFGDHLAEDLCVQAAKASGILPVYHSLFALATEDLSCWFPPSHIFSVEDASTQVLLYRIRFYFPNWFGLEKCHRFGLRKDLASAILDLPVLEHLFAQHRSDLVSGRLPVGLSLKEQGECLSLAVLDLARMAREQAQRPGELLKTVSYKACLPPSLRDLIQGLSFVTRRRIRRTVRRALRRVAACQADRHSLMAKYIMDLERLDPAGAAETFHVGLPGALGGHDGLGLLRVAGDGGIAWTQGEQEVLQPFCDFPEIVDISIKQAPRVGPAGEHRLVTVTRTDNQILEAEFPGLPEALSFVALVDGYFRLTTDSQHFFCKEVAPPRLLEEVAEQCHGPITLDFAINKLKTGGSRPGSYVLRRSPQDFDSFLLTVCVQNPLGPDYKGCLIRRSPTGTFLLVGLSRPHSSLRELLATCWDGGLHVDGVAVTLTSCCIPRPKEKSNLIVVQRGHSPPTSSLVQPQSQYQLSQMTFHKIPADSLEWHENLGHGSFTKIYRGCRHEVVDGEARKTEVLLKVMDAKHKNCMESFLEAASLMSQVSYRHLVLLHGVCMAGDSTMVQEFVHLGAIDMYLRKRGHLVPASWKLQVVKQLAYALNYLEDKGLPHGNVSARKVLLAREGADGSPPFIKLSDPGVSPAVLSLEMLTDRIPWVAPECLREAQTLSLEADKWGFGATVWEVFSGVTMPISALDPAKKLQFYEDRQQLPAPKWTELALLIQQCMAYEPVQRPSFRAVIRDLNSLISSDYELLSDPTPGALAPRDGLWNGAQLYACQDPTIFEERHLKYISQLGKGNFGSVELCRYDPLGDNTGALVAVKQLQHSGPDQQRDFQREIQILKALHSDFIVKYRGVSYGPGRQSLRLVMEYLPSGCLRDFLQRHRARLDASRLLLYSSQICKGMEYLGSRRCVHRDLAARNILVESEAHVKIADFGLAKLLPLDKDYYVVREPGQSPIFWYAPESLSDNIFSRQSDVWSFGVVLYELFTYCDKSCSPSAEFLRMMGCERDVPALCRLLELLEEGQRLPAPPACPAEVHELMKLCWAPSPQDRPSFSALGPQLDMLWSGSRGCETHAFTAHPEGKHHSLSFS
The experiment in a line: Binding affinity to human JAK3 kinase domain 2 at 500 nM by cell-based competition binding assay relative to control in presence of DTT. A digest of the protocol: (§2)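 Competition binding screen (Ambit) across a panel of 90 kinases, scoring test ligand displacement of each kinase's binding relative to control. The screen ran under reducing conditions with 7.5 mM DTT.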

In experiment [3] the target is Mitogen-activated protein kinase kinase kinase 4 (Homo sapiens) (UniProt Q9Y6R4). The experiment in a line: Binding affinity to human MAP3K4 at 500 nM by cell-based competition binding assay relative to control in presence of DTT. In outline:
as §2

Experiment [4] deals with MAP kinase-interacting serine/threonine-protein kinase 2 (Homo sapiens) (UniProt Q9HBH9). In words: Binding affinity to human MKNK2 at 500 nM by cell-based competition binding assay relative to control in presence of DTT.
Experiment [5] has as its target Epidermal growth factor receptor (Homo sapiens) (UniProt P00533). In words: Binding affinity to human EGFR at 200 nM by cell-based competition binding assay relative to control in presence of DTT. In outline: as §1
The target of experiment [6] is Fibroblast growth factor receptor 3 (Homo sapiens) (UniProt P22607). In words: Binding affinity to human FGFR3 at 200 nM by cell-based competition binding assay relative to control in presence of DTT. A digest of the protocol:
as §1

The target of experiment [7] is Dual specificity mitogen-activated protein kinase kinase 2 (Homo sapiens) (UniProt P36507). The experiment in a line: Binding affinity to human MEK2 at 200 nM by cell-based competition binding assay relative to control in presence of DTT.
In experiment [8] the target is Serine/threonine-protein kinase PLK1 (Homo sapiens) (UniProt P53350). The experiment in a line: Binding affinity to human PLK1 at 200 nM by cell-based competition binding assay relative to control in presence of DTT.
Experiment [9] has as its target T2, Aurora kinase A (Homo sapiens) (UniProt O14965).
T2 sequence (whole entry): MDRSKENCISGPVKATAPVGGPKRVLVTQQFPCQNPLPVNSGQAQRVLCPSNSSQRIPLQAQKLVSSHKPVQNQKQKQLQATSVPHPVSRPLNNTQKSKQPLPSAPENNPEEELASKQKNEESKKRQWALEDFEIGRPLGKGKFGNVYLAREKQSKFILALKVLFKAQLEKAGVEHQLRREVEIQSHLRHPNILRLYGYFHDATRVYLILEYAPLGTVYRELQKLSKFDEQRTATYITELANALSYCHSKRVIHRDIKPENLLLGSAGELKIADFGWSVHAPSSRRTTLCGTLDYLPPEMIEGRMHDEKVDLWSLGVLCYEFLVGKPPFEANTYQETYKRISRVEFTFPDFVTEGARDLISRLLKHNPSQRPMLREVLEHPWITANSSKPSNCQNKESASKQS
In words: Binding affinity to human aurora kinase A at 50 nM by cell-based competition binding assay relative to control in presence of DTT.

In experiment [10] the target is Cyclin-dependent kinase 7 (Homo sapiens) (UniProt P50613). In words: Binding affinity to human CDK7 at 50 nM by cell-based competition binding assay relative to control in presence of DTT. In outline:
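Kinase binding profiling ran on a commercial (Ambit) competitive binding screen against a panel of 90 kinases. The screen used reducing conditions with 7.5 mM DTT. To withstand the DTT, the bivalent ligand was tested as its amide isostere, with the disulfide replaced. A staurosporine derivative carrying a 3 β-alanine linker was run as the reference compound.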

Experiment [11] concerns the target Serine/threonine-protein kinase pim-1 (Homo sapiens) (UniProt P11309). The experiment in a line: Binding affinity to human PIM1 at 50 nM by cell-based competition binding assay relative to control in presence of DTT.
The target of experiment [12] is Vascular endothelial growth factor receptor 2 (Homo sapiens) (UniProt P35968). The experiment in a line: Binding affinity to human VEGFR2 at 50 nM by cell-based competition binding assay relative to control in presence of DTT.
For experiment [13], the target named is Focal adhesion kinase 1 (Homo sapiens) (UniProt Q05397). In words: Binding affinity to human PTK2 at 50 nM by cell-based competition binding assay relative to control in presence of DTT.
Experiment [14] concerns the target Glycogen synthase kinase-3 beta (Homo sapiens) (UniProt P49841). In words: Binding affinity to human GSK3-beta at 50 nM by cell-based competition binding assay relative to control in presence of DTT. In outline:
as §2

Consider `CO[C@@H]1[C@H](N(C)C(=O)CCC(=O)NCCC(=O)NCCC(=O)NCCC(N)=O)C[C@H]2O[C@]1(C)n1c3ccccc3c3c4c(c5c6ccccc6n2c5c31)C(=O)NC4`, for which the Activity is 70% in [1], 3.6% in [2], 95% in [3] and 39% in experiment [4].

For `CO[C@@H]1[C@H](N(C)C(=O)CCC(=O)NCCC(=O)NCCC(=O)NCCC(=O)NCCC(=O)NCCC(=O)NCCC(=O)NCCC(=O)N[C@H]2CSSC[C@@H](C(=O)NCC(N)=O)NC(=O)CNC(=O)[C@H](Cc3ccccc3)NC(=O)[C@H](C(C)C)NC(=O)[C@H](CCCNC(=N)N)NC(=O)[C@H](Cc3ccccc3)NC(=O)[C@H](C(C)C)NC2=O)C[C@H]2O[C@]1(C)n1c3ccccc3c3c4c(c5c6ccccc6n2c5c31)C(=O)NC4` ({Staurosporine-Suc-βAla-βAla-βAla-βAla-βAla-βAla-βAla}-CVFRVFGCG-NH2; disulfide 1-8), the Activity in [5] turned out to be 96%; in [6], 85%; in experiment [7], 100%; in [8], 95%.

Take `CO[C@@H]1[C@H](N(C)C(=O)CCC(=O)NCCC(=O)NCCC(=O)NCCC(=O)NCCC(=O)NCCC(=O)NCCC(=O)NCCC(=O)N[C@H]2CNC(=O)C[C@@H](C(N)=O)NC(=O)CNC(=O)[C@H](Cc3ccccc3)NC(=O)[C@H](C(C)C)NC(=O)[C@H](CCCNC(=N)N)NC(=O)[C@H](Cc3ccccc3)NC(=O)[C@H](C(C)C)NC2=O)C[C@H]2O[C@]1(C)n1c3ccccc3c3c4c(c5c6ccccc6n2c5c31)C(=O)NC4` ({Staurosporine-Suc-βAla-βAla-βAla-βAla-βAla-βAla-βAla}-[Dap]VFRVFGD-NH2; lactam 1-8): the Activity was 63% in [9]; 98% in experiment [10]; 79% in experiment [11]; 91% in [12]; 100% in experiment [13]; 74% in experiment [14].
